According to ChEMBL document CHEMBL1139207, “Pyrroloacridine alkaloids from Plakortis quasiamphiaster: structures and bioactivity” (J Nat Prod, 2007):
Active and inactive are the calls of the source. The calls are words filed in the database; no cut-off is given here.

Columns and labels:
[1] = Induction of Top2-mediated catenation of DNA; type: functional
[2] = Cytotoxicity against human H116 cells by disk diffusion assay; type: cell-based
[3] = test system: Saccharomyces cerevisiae; assay: Inhibition of Saccharomyces cerevisiae top1delta by yeast halo assay; type: functional, organism-based
Outline: (§1)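 Diploid S. cerevisiae BY4743 (top1∆ or wild type) from overnight culture seeded into YPD-H agar (YPD buffered with 25 mM HEPES, pH 7) and cooled 30 min. DMSO stocks were pin-transferred at 200 nL into the agar. Plates read by absorbance at 544 nm, growth-inhibition halo diameter measured, and top1∆ growth compared with wild type.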

[4] = test system: Saccharomyces cerevisiae; assay: Inhibition of wild type Saccharomyces cerevisiae by yeast halo assay; type: functional, organism-based; outline: as §1
[5] = Cytotoxicity against human H116 cells by clonogenic assay after 2 hrs; type: cell-based; conditions: h116, 2 h
Outline: (§2)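 Clonogenic survival of human colon H-116 cells over a range of concentrations, exposed for 2, 24 or 168 h (168 h being continuous over the 7-day incubation). Value reported as the concentration giving 10% surviving fraction (S10), read from the concentration-response curve.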

[6] = Cytotoxicity against human H116 cells by clonogenic assay after 24 hrs; type: cell-based; conditions: h116, 24 h; outline: as §2
[7] = Cytotoxicity against human H116 cells by clonogenic assay after 168 hrs; type: cell-based; conditions: h116, 168 h; outline: as §2
[8] = test system: Saccharomyces cerevisiae; assay: Inhibition of Saccharomyces cerevisiae top1delta in liquid culture; type: functional
Outline: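 Diploid S. cerevisiae BY4743 top1∆ and wild type grown in 100 µL liquid cultures with six 2-fold dilutions of compound alongside DMSO controls. Absorbance at 544 nm read every 30 min. Doubling time computed at each concentration and compared with the DMSO doubling time; LC50 derived.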

SMILES	Activity [1]	Activity [2]	Activity [3]	Activity [4]	Activity [5] [µg/mL]	Activity [6] [µg/mL]	Activity [7] [ng/mL]	LC50 [8] [µM]
Cn1ccc2c(c1=O)C(=O)c1nccc3c1c-2nc1ccccc13	Active							
CCC/C=C/CCCCCCCCCCCC[C@]1(C)OC(=O)[C@@H](CO)[C@@H]1O [AMPHIASTERIN B2]		Not Active	inactive	inactive				
CCC/C=C/CCCCCCCCCC[C@]1(C)OC(=O)[C@@H](CO)[C@@H]1O [AMPHIASTERIN B1]		Not Active	inactive	inactive				
CNc1c2c(c3nc4ccccc4c4c3c1N=C4)NCCC2=O [PLAKINIDINE A]		Active	inactive	inactive	20	1.5	150	
O=C1CCNC2=C1C(=O)c1[nH]cc3c1c2nc1ccccc13 [PLAKINIDINE E]		Not Active	Toxic	Non-toxic				33
